# Laboratory results: PMC4716659 (European journal of medicinal chemistry, 2015)
# Read-outs that look alike come from different tables or passages of the source.
# How the values were obtained:
# [1] = human, microsomes, pH 7.4
# [2] = tested on: S. aureus VRS1 (VRSA); experiment: MBC, plating onto TSA; format: cell-based, Staphylococcus aureus
# [3] = tested on: S. aureus NRS19 (VISA); experiment: MIC, broth microdilution; format: cell-based, Staphylococcus aureus
# [4] = Microsomal stability analysis
# [5] = tested on: S. aureus VRS5 (VRSA); experiment: MIC, broth microdilution; format: cell-based, Staphylococcus aureus
# [6] = tested on: S. aureus NRS107 (MRSA); experiment: MIC, broth microdilution; format: cell-based, Staphylococcus aureus
# [7] = tested on: S. aureus VRS5 (VRSA); experiment: MBC, plating onto TSA; format: cell-based, Staphylococcus aureus
# [8] = tested on: S. aureus NRS119 (MRSA); experiment: MIC, broth microdilution; format: cell-based, Staphylococcus aureus
# [9] = tested on: methicillin-resistant Staphylococcus aureus (MRSA) ATCC 43300; experiment: MIC, broth microdilution; format: cell-based
# [10] = tested on: S. aureus VRS4 (VRSA); experiment: MIC, broth microdilution; format: cell-based, Staphylococcus aureus
# [11] = tested on: S. aureus USA500 (MRSA); experiment: MBC, plating onto TSA; format: cell-based, Staphylococcus aureus
# [12] = tested on: S. aureus NRS1 (VISA); experiment: MIC, broth microdilution; format: cell-based, Staphylococcus aureus
# [13] = tested on: S. aureus NRS1 (VISA); experiment: MBC, plating onto TSA; format: cell-based, Staphylococcus aureus
# [14] = tested on: S. aureus NRS194 (MRSA); experiment: MIC, broth microdilution; format: cell-based, Staphylococcus aureus
# [15] = tested on: S. aureus USA300 (MRSA); experiment: MIC, broth microdilution; format: cell-based, Staphylococcus aureus
# [16] = tested on: S. aureus VRS1 (VRSA); experiment: MIC, broth microdilution; format: cell-based, Staphylococcus aureus
# [17] = tested on: S. aureus USA500 (MRSA); experiment: MIC, broth microdilution; format: cell-based, Staphylococcus aureus
# [18] = tested on: S. aureus ATCC 43300 (MRSA); experiment: MBC, plating onto TSA; format: cell-based, Staphylococcus aureus
# [19] = tested on: S. aureus NRS19 (VISA); experiment: MBC, plating onto TSA; format: cell-based, Staphylococcus aureus
# [20] = tested on: S. aureus NRS194 (MRSA); experiment: MBC, plating onto TSA; format: cell-based, Staphylococcus aureus
# [21] = tested on: S. aureus USA300 (MRSA); experiment: MBC, plating onto TSA; format: cell-based, Staphylococcus aureus
# [22] = tested on: S. aureus VRS4 (VRSA); experiment: MBC, plating onto TSA; format: cell-based, Staphylococcus aureus
# [23] = tested on: S. aureus NRS37 (VISA); experiment: MIC, broth microdilution; format: cell-based, Staphylococcus aureus
# [24] = tested on: S. aureus USA 400 (MRSA); experiment: MIC, broth microdilution; format: cell-based, Staphylococcus aureus
# [25] = tested on: S. aureus USA 400 (MRSA); experiment: MBC, plating onto TSA; format: cell-based, Staphylococcus aureus
# [26] = tested on: S. aureus NRS119 (MRSA); experiment: MBC, plating onto TSA; format: cell-based, Staphylococcus aureus
# [27] = tested on: MRSA USA300; experiment: Time-kill analysis; format: cell-based, Staphylococcus aureus; conditions: MRSA USA300, 3 × MIC, 37 °C
# How it was run: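 Late-log-phase cells diluted to ~1 × 10^8 CFU/mL in MHB and exposed to test compound or vancomycin in triplicate at 37 °C. 20 μL samples taken at 0, 2, 4, 6, 8, 10, 12 and 24 h, serially diluted in PBS, and plated on TSA. Plates incubated 18–20 h at 37 °C, then viable CFU/mL counted. Data given as mean ± standard deviation.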
# [28] = tested on: S. aureus NRS107 (MRSA); experiment: MBC, plating onto TSA; format: cell-based, Staphylococcus aureus
# [29] = tested on: S. aureus NRS37 (VISA); experiment: MBC, plating onto TSA; format: cell-based, Staphylococcus aureus
# [30] = tested on: three VRSA strains; experiment: MIC against VRSA strains; format: cell-based; conditions: Staphylococcus aureus
# [31] = tested on: two VISA isolates; experiment: MIC against VISA isolates; format: cell-based; conditions: Staphylococcus aureus
# [32] = human liver microsomes, with NADPH
# [33] = Staphylococcus aureus, NRS19|VISA
# [34] = Staphylococcus aureus, MRSA|NRS107
# [35] = Staphylococcus aureus, MRSA|NRS119
# [36] = Staphylococcus aureus, ATCC43300|MRSA
# [37] = Staphylococcus aureus, MRSA|USA500
# [38] = Staphylococcus aureus, NRS1|VISA
# [39] = Staphylococcus aureus, MRSA|NRS194
# [40] = Staphylococcus aureus, MRSA|USA300
# [41] = Staphylococcus aureus, NRS37|VISA
# [42] = Staphylococcus aureus, MRSA|USA400
compound,measurement,setting,value
CC(=O)CC(c1ccccc1)c1c(O)c2ccccc2oc1=O (centres unmarked) [Warfarin],NADPH-dependent CLint,[1],0.0 µL/min/mg
same,NADPH-free CLint,[1],0.0 µL/min/mg
"[H]/N=C(/N)NN=C(C)c1sc(-c2ccc(C#CCCCC)cc2)nc1C [compound 5, (Z)-2-(1-(2-(4-(Hex-1-yn-1-yl)phenyl)-4-methylthiazol-5-yl)ethylidene) hydrazinecarboximidamide]",MBC,[2]; VRS1 (VRSA),1.4 µg/mL
same,MIC,[3]; NRS19 (VISA),1.4 µg/mL
same,NADPH-dependent CLint,[4]; [32],3.7 µL/min/mg
same,NADPH-dependent T1/2,[4]; [32],>4 h
same,NADPH-free T1/2,"[4]; human liver microsomes, without NADPH",>4 h
same,half-life,[4]; pooled human liver microsomes,exceeds 4 hours
same,MIC,[5]; VRS5 (VRSA),2.8 µg/mL
same,MIC,[6]; NRS107 (MRSA),1.4 µg/mL
same,MBC,[7]; VRS5 (VRSA),2.8 µg/mL
same,MIC,[8]; NRS119 (MRSA),1.4 µg/mL
same,MIC,[9]; MRSA ATCC 43300,1.4 µg/mL
same,MIC,[10]; VRS4 (VRSA),1.4 µg/mL
same,MBC,[11]; USA500 (MRSA),1.4 µg/mL
same,MIC,[12]; NRS1 (VISA),0.7 µg/mL
same,MBC,[13]; NRS1 (VISA),0.7 µg/mL
same,MIC,[14]; NRS194 (MRSA),1.4 µg/mL
same,MIC,[15]; USA300 (MRSA),1.4 µg/mL
same,MIC,[16]; VRS1 (VRSA),1.4 µg/mL
same,MIC,[17]; USA500 (MRSA),1.4 µg/mL
same,MBC,[18]; ATCC 43300 (MRSA),1.4 µg/mL
same,MBC,[19]; NRS19 (VISA),1.4 µg/mL
same,MBC,[20]; NRS194 (MRSA),1.4 µg/mL
same,MBC,[21]; USA300 (MRSA),1.4 µg/mL
same,MBC,[22]; VRS4 (VRSA),2.8 µg/mL
same,MIC,[23]; NRS37 (VISA),1.4 µg/mL
same,MIC,[24]; USA 400 (MRSA),1.4 µg/mL
same,MBC,[25]; USA 400 (MRSA),1.4 µg/mL
same,MBC,[26]; NRS119 (MRSA),1.4 µg/mL
same,time to completely eradicate MRSA growth,[27],≤ 4 h
same,MBC,[28]; NRS107 (MRSA),1.4 µg/mL
same,MBC,[29]; NRS37 (VISA),1.4 µg/mL
"CN[C@H](CC(C)C)C(=O)N[C@H]1C(=O)N[C@@H](CC(N)=O)C(=O)N[C@H]2C(=O)N[C@H]3C(=O)N[C@H](C(=O)N[C@H](C(=O)O)c4cc(O)cc(O)c4-c4cc3ccc4O)[C@H](O)c3ccc(c(Cl)c3)Oc3cc2cc(c3O[C@@H]2O[C@H](CO)[C@@H](O)[C@H](O)[C@H]2O[C@H]2C[C@](C)(N)[C@H](O)[C@H](C)O2)Oc2ccc(cc2Cl)[C@H]1O [Vancomycin, reference compound]",MBC,"[2]; Staphylococcus aureus, VRSA",> 190 µg/mL
same,MIC,[3]; [33],< 1.5 µg/mL
same,MIC,[30],> 190 µg/mL
same,MIC,"[5]; Staphylococcus aureus, VRSA",> 190 µg/mL
same,MIC,[6]; [34],< 1.5 µg/mL
same,MBC,"[7]; Staphylococcus aureus, VRSA",> 190 µg/mL
same,MIC,[8]; [35],< 1.5 µg/mL
same,MIC,[9]; [36],0.7 µg/mL
same,MIC,"[10]; Staphylococcus aureus, VRSA",> 190 µg/mL
same,MBC,[11]; [37],0.7 µg/mL
same,MIC,[12]; [38],3 µg/mL
same,MBC,[13]; [38],3 µg/mL
same,MIC,[14]; [39],0.7 µg/mL
same,MIC,[15]; [40],0.7 µg/mL
same,MIC,"[16]; Staphylococcus aureus, VRSA",> 190 µg/mL
same,MIC,[17]; [37],0.7 µg/mL
same,MBC,[18]; [36],0.7 µg/mL
same,MBC,[19]; [33],< 1.5 µg/mL
same,MBC,[20]; [39],0.7 µg/mL
same,MBC,[21]; [40],0.7 µg/mL
same,MBC,"[22]; Staphylococcus aureus, VRSA",> 190 µg/mL
same,MIC,[31],3 µg/mL
same,MIC,[23]; [41],3 µg/mL
same,MIC,[24]; [42],0.7 µg/mL
same,MBC,[25]; [42],0.7 µg/mL
same,MBC,[26]; [35],< 1.5 µg/mL
same,time to completely eradicate MRSA growth,[27],24 h
same,MBC,[28]; [34],< 1.5 µg/mL
same,MBC,[29]; [41],3 µg/mL
